Calls of active or inactive are those of the source. The rule behind the calls is not given here.
Legend:
COLO 205 [1] = assay: Cytotoxicity against human COLO205 cells after 2 days by XTT assay; format: functional, cell-based; details: COLO 205, 48 h
Method in brief: (§1)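 Test samples were supplied as DMSO solutions and applied to human colon tumour KM12 and COLO205 cells in a two-day in vitro XTT-based antiproliferative assay. Activity was expressed as IC50 (μM).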

COLO 205 [2] = assay: Growth inhibition of human COLO205 cells after 2 days by XTT assay; format: functional, cell-based; details: COLO 205, 48 h; method in brief: as §1
[3] = target: Endothelial PAS domain-containing protein 1 (Homo sapiens) (UniProt Q99814); assay: Inhibition of HIF-2alpha expressed in 786O cells assessed as inhibition of VEGF expression by luciferase reporter gene assay; format: cell-based
KM12 [4] = assay: Cytotoxicity against human KM12 cells after 2 days by XTT assay; format: functional, cell-based; details: KM12, 48 h; method in brief: as §1
KM12 [5] = assay: Growth inhibition of human KM12 cells after 2 days by XTT assay; format: functional, cell-based; details: KM12, 48 h; method in brief: as §1

Sequence of Endothelial PAS domain-containing protein 1 (Homo sapiens) (Q99814 whole entry, the tested form may be a part): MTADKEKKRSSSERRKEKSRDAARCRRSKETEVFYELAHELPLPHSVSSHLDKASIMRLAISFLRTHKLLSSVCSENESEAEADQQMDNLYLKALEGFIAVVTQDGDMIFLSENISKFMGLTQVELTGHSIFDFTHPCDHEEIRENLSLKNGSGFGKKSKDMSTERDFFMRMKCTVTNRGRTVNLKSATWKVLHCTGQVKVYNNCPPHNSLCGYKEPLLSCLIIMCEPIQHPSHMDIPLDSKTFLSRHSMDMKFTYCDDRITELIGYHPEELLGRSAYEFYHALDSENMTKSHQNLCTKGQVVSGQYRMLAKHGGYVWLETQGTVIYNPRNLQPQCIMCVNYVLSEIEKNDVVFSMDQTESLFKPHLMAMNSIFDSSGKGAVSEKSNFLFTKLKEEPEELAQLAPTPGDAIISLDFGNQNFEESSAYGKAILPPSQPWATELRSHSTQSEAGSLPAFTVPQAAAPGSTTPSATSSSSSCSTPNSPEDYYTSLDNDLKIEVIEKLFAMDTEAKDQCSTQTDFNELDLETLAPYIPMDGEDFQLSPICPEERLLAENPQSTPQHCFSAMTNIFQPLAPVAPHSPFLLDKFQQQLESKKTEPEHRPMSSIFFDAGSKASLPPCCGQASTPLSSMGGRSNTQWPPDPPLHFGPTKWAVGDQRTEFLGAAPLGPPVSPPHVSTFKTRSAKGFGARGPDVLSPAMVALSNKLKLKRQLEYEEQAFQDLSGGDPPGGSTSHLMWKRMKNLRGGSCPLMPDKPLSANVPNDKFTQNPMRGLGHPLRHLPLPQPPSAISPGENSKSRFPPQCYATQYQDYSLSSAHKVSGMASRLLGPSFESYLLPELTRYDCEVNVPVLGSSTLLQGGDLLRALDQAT

| Structure (SMILES) | IC50 (COLO 205 [1]) | IC50 (COLO 205 [2]) | inhibition [3] | IC50 (KM12 [4]) | IC50 (KM12 [5]) |
| --- | --- | --- | --- | --- | --- |
| C=C1[C@@H](OC(C)=O)C[C@H]2[C@@](C)(CC[C@H]3C(C)(C)CCC[C@]23C)[C@@H]1C[C@H](O)[C@H](CCOC(C)=O)C(C)=O [FLABELLIFERIN A] | 20 µM | 20 µM | inactive | 15 µM | 15 µM |
| CC(=O)O[C@H]1C[C@H]2[C@@](C)(CC[C@H]3C(C)(C)CCC[C@]23C)[C@@H]2C[C@H](O)C(C(C)=O)=C[C@@]12C [FLABELLIFERIN B] | 20 µM | 20 µM | inactive | 18 µM | 18 µM |
